The entries come from a sample that favours hits as a whole.
ALR H2O2 inh: inhibitors of human sulfhydryl oxidase ALR | P55789 | purified ALR, DTT oxidation, H2O2 HRP-luminol luminescence | inhibition, % (no concentration beside the values) | 290,000 compounds, 3.8% hits | AID 485317;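 active means mean replicate inhibition above about 79%, with every replicate also reaching it, limit read from the data; inconclusive means only one of the two criteria met; inactive means mean below limit and not every replicate reaching it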
Target sequence (P55789 whole entry, looked up): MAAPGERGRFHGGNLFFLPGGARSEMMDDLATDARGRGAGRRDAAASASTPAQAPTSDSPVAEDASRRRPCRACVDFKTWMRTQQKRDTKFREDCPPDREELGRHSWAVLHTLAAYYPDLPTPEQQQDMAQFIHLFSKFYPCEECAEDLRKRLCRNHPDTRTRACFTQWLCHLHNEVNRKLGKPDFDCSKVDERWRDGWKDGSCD
Glyco luc inh: blocks N-linked glycosylation in D54 reporter cells. D54 ERlucT glycosylation luciferase reporter, 24 h; percent of 100 nM tunicamycin response. reporter increase, % at 12.5 µM. 360,000 compounds, 0.23% hits. AID 588692;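 active means mean luciferase reporter signal, scaled so untreated is 0 and the glycosylation-blocking control 100, at or above a set limit in every replicate; inconclusive means mean reaches the limit but not every replicate does; inactive means mean below the limit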;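 further: luciferase carries N-glycosylation sites so blocking glycosylation raises the light; 0% = median of neutral control wells and 100% = median of 100 nM tunicamycin wells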
T cell HTS: modulates CD8 T cell binding to vesicles | 2C CD8+ T cell-vesicle binding, flow cytometry; active compounds read low | response (vesicle binding), % at 7 µM | 330,000 compounds, 0.068% hits | AID 2052;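 active means response, share of CD8 T cells binding vesicles, and their 90th percentile fluorescence all below set limits, cut at about 80% in these data, passing the limit was not always enough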;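 further: values below 100% mean blocked vesicle binding to the CD8+ T cells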
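material = purified 2C TCR transgenic mouse naive CD8+ T cells | controls = Unloaded micro-vesicles (low), QL9 vesicles with 0.7% DMSO (high) | detection = cytometric PE anti-B7-1 and Alexa647 anti-CD8 signals after 1% paraformaldehyde fixation | incubation = binding step 1.5 h, 37 °C, antibody labelling 20 min, ice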
* = called active by the depositor; i = inactive; ? = inconclusive; · = no result given.

SMILES | ALR H2O2 inh | Glyco luc inh | T cell HTS
CC(=O)NS(=O)(=O)c1ccc(NC(=O)c2cc(-c3cccs3)nc3ccccc23)cc1 | -3.8 | 4.0 | 225.4
O=[N+]([O-])c1ccccc1/C=N/n1c(-c2cccnc2)n[nH]c1=S | 30.9 | 3.9 | 126.3
CC(C)c1ccc(NC2CCCN(C(=O)CCN3Cc4ccccc4C3=O)C2)cc1 (configuration not stated) | 98.5* | -0.6 | 261.8
CCn1c(-c2csc3c2CCCC3)n[nH]c1=S | 90.9* | -0.4 | 263.1
COc1cc(/C=C2\SC(=S)N(NC(=O)c3ccncc3)C2=O)ccc1O | 98.8* | -1.2 | 123.8
COCCCN1C(=O)C(CC(=O)NC2CCCCC2)CC(C(=O)N(C(C)C)C(C)C)=C1C (configuration not stated) | · | -0.5 | ·
Cc1cc(NS(=O)(=O)c2ccc(Nc3nc(-c4ccc(O)cc4)cs3)cc2)no1 | 100.3* | 3.5 | 207.6
Cc1ccc(S(=O)(=O)/N=C(\Sc2ccccc2)c2ccccc2)cc1 | 98.4* | 3.8 | 181.2
CC(C)c1ccc(NC2CCCN(C(=O)CN3CCCC3=O)C2)cc1 (configuration not stated) | 82.3* | 2.7 | 270.4
CC(=O)Nc1ccc(C=NNC(=O)CCCC(=O)NN=Cc2ccc(NC(C)=O)cc2)cc1 | · | 2.1 | ·
COc1ccc2[nH]c(C(=O)N3CCN(Cc4ccccc4)CC3)cc2c1OC | -7.1 | 45.0* | 297.8
Cc1ccc(-c2cc(C(=O)Nc3ccc(S(=O)(=O)Nc4nc(C)cc(C)n4)cc3)c3ccccc3n2)cc1 | -0.9 | 0.8 | 207.2
CCOc1ccc(NC(=O)CNC(=O)c2cccs2)cc1 | -3.7 | -1.6 | 88.6
COc1cccc(OCC(=O)N2CCCc3ccccc32)c1 | -0.2 | -2.4 | 194.1
O=C(O)/C=C\C(=O)Nc1ccc(N2CCN(c3ccc(Cl)cc3)CC2)cc1 | 98.5* | 2.4 | 341.6
N#C/C(=C\c1ccc(N2CCCCC2)o1)C(=O)Nc1cccc(Br)c1 | -6.2 | -6.9 | 81.2
O=C(NN1C(=O)/C(=C/c2cccs2)SC1=S)c1cccnc1 | · | 0.7 | 531.8
Cc1ccccc1-c1nc2c3ccccc3nc(=S)n2[nH]1 | · | 1.2 | 316.3
O=[N+]([O-])c1cccc(N/N=C/c2cc([N+](=O)[O-])ccc2O)c1 | 95.6* | 0.2 | 324.0
COc1ccc(NC(=O)CSc2nccn2Cc2ccco2)cc1 | 98.8* | -3.0 | 317.5
CCc1nnc(NC(=O)C2CCC(CNc3c(N4CCCCC4)c(=O)c3=O)CC2)s1 (configuration not stated) | -7.3 | 0.4 | 432.1
CC(c1ccccc1)n1c(-c2ccccc2F)n[nH]c1=S (configuration not stated) | 20.9 | -0.7 | 146.6
CN(C(=O)CCCN1CCCC1=O)C1CCCN(Cc2ccccc2F)C1 (configuration not stated) | · | -1.2 | ·
CC(C)CSCC1OC(n2cnc3c(N)nccc32)C(O)C1O (configuration not stated) | · | -0.9 | ·
CCOC(=S)SCC(=O)Nc1nccs1 | 87.6* | 4.7 | 398.2
SMILES | ALR H2O2 inh | Glyco luc inh | T cell HTS
COc1ccccc1NC(=O)CSc1nnc(-c2ccccn2)n1Cc1ccco1 | 97.1* | -1.2 | 341.6
Cc1ccsc1C(=O)N1CCC1(C)C(=O)NS(=O)(=O)c1ccccc1C(F)(F)F (configuration not stated) | · | -0.6 | ·
COc1ccc(OC)c(C2CC(=O)Nc3c2c(=O)[nH]c2ncnn32)c1 (configuration not stated) | -6.9 | 1.2 | 358.9
O=C(COC(=O)/C=C/C(=O)N1CCN(c2ccccc2)CC1)NCc1ccc(F)cc1 | 67.4 | 1.6 | 386.8
COc1ccc(S(=O)(=O)N2CCCCC2)cc1NS(=O)(=O)c1ccccc1 | 3.4 | -0.7 | 283.5
CCN(CC)c1ccc(/C=N/O)cc1 | · | -3.2 | 560.6
CC1CCCC(NC(=O)COC(=O)CSc2ccc3ccccc3c2)C1C (configuration not stated) | 99.0* | 1.9 | 256.0
CCSc1ccc(/C(N)=N/OC(=O)c2cccs2)cn1 | -1.2 | 2.0 | 213.7
COc1ccccc1N=c1oc2c(OC)cccc2cc1C(=O)NCc1ccco1 | 85.9* | 0.1 | 285.2
CN(CC(=O)c1c(N)n(C)c(=O)n(C)c1=O)c1ccccc1 | 11.3 | -0.5 | 319.5
COc1cc(CN2CCc3ccccc3C2)ccc1O | 13.2 | 93.2* | 134.7
CCOC(=O)C1CCN(C(=O)/C=C/c2ccc3c(c2)OCO3)CC1 | · | -1.6 | 192.6
Cc1ccccc1CN(C)Cc1cc(=O)oc2c(C)c(C)ccc12 | -2.3 | -10.9 | 257.3
CC1(C)CC(=O)C2=C(C1)NC(=S)C(C#N)C21CCCCC1 (configuration not stated) | -2.1 | 1.5 | 187.2
CCC(C)C(=O)N1CCc2cc(-c3csc(N)n3)ccc21 (configuration not stated) | 98.2* | -7.1 | 127.2
O=C(NNc1ccc([N+](=O)[O-])cc1)C1CC2CCCC(C1)C2=O (configuration not stated) | 85.8* | 1.9 | 542.7
Cc1ccc(NC(=O)COC(=O)Cn2ccc(C(F)(F)F)n2)cc1Cl | 25.7 | 0.0 | i
C=C(c1ccc2nc(NC(=O)OC)[nH]c2c1)c1cccs1 | · | 1.8 | ·
COc1cc(CNc2ccc3c(c2)OCCO3)ccc1OCC(N)=O | 99.5* | 1.1 | 224.8
O=C1CCCC(O)=C1C=Nc1ccc(O)cc1 | 99.2* | 3.0 | 768.7
CCc1ccc(OC(=O)c2cccnc2)cc1 | -7.8 | 0.0 | 194.5
CC(=O)Nc1ccc(S(=O)(=O)N2CCC(N3CCCCCC3)CC2)cc1 | -2.9 | -0.9 | 167.5
Cc1ccc(CN2CCSc3ccc(C(=O)NCC4CCCO4)cc32)cc1 (configuration not stated) | 86.7* | 0.6 | 562.8
Cc1cccc(NC(=O)COc2cccc3c2CCN(Cc2ccccc2)C3=O)c1C | 3.1 | -2.7 | 180.8
CCN(CC)CCn1c(=S)[nH]c2cc3c(cc2c1=O)OCO3 | 69.0 | 6.6 | 233.5
SMILES | ALR H2O2 inh | Glyco luc inh | T cell HTS
CCOCc1nnc(NC(=O)c2cc(OC)c(OC)c(OC)c2)s1 | -4.1 | 2.8 | 558.4
CCOC(=O)c1sc(NC(=O)CSC(=S)N2CCOCC2)nc1C | 18.4 | -2.6 | i
Cc1ccc(C(=O)NC(=O)CSc2nncn2C)cc1 | 1.2 | 0.6 | 235.8
CCN1/C(=C/C=C/c2sc3ccccc3[n+]2CC)Sc2ccccc21 | 99.9* | -3.1 | 168.2
O=C(CN1C(=O)NC2(CCCCCCC2)C1=O)NCc1ccccc1Cl | · | 3.4 | 203.8
CCOC(=O)Cc1cc(-c2ccc(F)cc2)nc2ccc3ccccc3c12 | -13.4 | -1.7 | 306.0
Cc1ccccc1CNC(=O)CCn1nc(C)c2c(C)n(-c3ccccc3)nc2c1=O | -0.5 | -0.5 | 562.6
Cc1c(N=C/C=C2/N(C)c3ccccc3C2(C)C)c(=O)n(-c2ccccc2)n1C | 99.1* | -0.6 | 216.2
CCOC(=O)NNC(=O)c1[nH]c2ccc(Br)cc2c1-c1ccccc1 | -0.6 | 4.1 | 193.5
COc1cccc(NC(=O)CSc2nnc(-c3ccoc3C)n2-c2ccccc2)c1 | 0.7 | · | 253.5
O=C(NNC(=O)c1sccc1-n1cccc1)Nc1ccc(F)cc1 | 30.6 | -0.7 | 325.7
NC(=O)C1CCN(CC(=O)Nc2ccccc2Sc2ccc(Cl)cc2)CC1 | 86.6* | -0.5 | 236.9
CCOC(=O)C(=NC1CCS(=O)(=O)C1)NNc1cc(Cl)ccc1Cl (configuration not stated) | ? | 0.2 | 529.9
O=C(/C=C/c1cccc(Br)c1)c1ccc2c(c1)OCO2 | 10.1 | 21.7 | 276.1
